Compounds with a hit are over-represented: about 1.5% of the library has one in this group of screens.
PKA-R1A act – PKA-R1A complex activation; PKA-R1A dissociation, Cy5-IP20 fluorescence polarization; scaled: DMSO 0%, 113 µM cGMP 100%; activation, % at 11.4 µM; hit rate 0.083% among 340,000; P00514+P68181;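 active = percent activation above the mean of all tested compounds plus 3 SD, cut at about 19% in these data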;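 also: higher means more PKAc released from R1A so a rise in polarization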
CRFR2-BP antag – blocks CRF-induced signaling of the CRF-BP/CRF-R2 complex; HEK293 CRF-R2/CRF-BP, CRF-induced calcium fluorescence; inhibition, % at 11.8 µM; hit rate 0.59% among 350,000;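 active = inhibition of the ligand-induced calcium signal above about 50% at the single tested concentration, limit read from the data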
SIRT5 block – sirtuin-5 (human) deacylase inhibition; Q9NXA8; Purified SirT5, succinyl-peptide AMC, trypsin-coupled fluorescence; inhibition, % at 15 µM; hit rate 1.1% among 330,000; in the data active = inhibition above about 15%
Target sequence (Q9NXA8 whole entry, looked up): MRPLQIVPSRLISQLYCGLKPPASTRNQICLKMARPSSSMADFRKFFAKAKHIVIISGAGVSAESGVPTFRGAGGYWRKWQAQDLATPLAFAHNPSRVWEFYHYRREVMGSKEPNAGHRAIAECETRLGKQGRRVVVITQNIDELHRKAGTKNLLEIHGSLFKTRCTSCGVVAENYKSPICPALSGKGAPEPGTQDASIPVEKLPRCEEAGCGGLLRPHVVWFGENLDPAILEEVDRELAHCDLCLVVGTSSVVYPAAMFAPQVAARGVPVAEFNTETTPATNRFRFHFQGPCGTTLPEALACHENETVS
S100A4 inh HTS – inhibitors of human S100A4 binding to myosin IIA peptide | P26447 | S100A4/TAMRA-MyoIIA peptide fluorescence polarization | inhibition, % at 10.7 µM | hit rate 0.14% among 360,000 | AID 652163;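 active = mean inhibition of at least 70% across replicates, with every replicate also reaching that level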
Target sequence (P26447 whole entry, looked up): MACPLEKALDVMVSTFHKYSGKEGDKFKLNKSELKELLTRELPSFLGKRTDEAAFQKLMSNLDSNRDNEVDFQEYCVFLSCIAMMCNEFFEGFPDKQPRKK
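Test system: S100A4 monomer protein; Medium: HEPES pH 7.2 with CaCl2, KCl, NaCl, DTT, Triton; Probe or stimulus: TAMRA-labelled myosin IIA heavy-chain peptide probe, 5 nM; Doses: one dose per compound; Times: polarization read 5 min after assay mix addition, stable 5–60 min; Benchmarks: neutral control DMSO, positive control TFP.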
PKA-R2B act – activates the human PKA-R2B holoenzyme complex | hit rate 0.079% among 340,000 | activation, % at 11.4 µM | PKA-R2B holoenzyme dissociation, Cy5-IP20 fluorescence polarization; R2B truncated from residue 108, S112A mutant; 0% DMSO only, 100% 113 µM cGMP;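 active = activation above a cutoff set at the mean over all compounds plus 3 SD, cut at about 18% in these data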;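 also: higher means more holoenzyme dissociation and a rise in polarization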
* hit, by the source's call; / = no result shown; ! = a repeat was not active.

SMILES	PKA-R1A act	CRFR2-BP antag	SIRT5 block	S100A4 inh HTS	PKA-R2B act
C[C@H](O)C#Cc1cnc2c(c1)C(=O)N([C@H](C)CO)C[C@H](C)[C@@H](CN(C)C(=O)Cc1ccccn1)O2	/	/	0	10	/
COc1ccc(NC(=O)Nc2ccc3c(c2)C(=O)N([C@@H](C)CO)C[C@H](C)[C@@H](CN(C)C)OCCCC[C@H](C)O3)cc1	/	/	0	8	/
C[C@H](CO)N1C[C@H](C)[C@H](CN(C)C(=O)Nc2ccc3c(c2)OCO3)Oc2ccc(NC(=O)Nc3ccc4c(c3)OCO4)cc2C1=O	/	/	6	7	/
C[C@H]1CCCCO[C@H](CN(C)S(=O)(=O)c2ccc(F)cc2)[C@@H](C)CN([C@@H](C)CO)C(=O)c2cc(NS(=O)(=O)c3ccccc3)ccc2O1	/	/	4	113*	/
CCC(=O)N(C)C[C@H]1Oc2cc(C#CC3CCCC3)ccc2S(=O)(=O)N([C@@H](C)CO)C[C@H]1C	/	/	3	-35	/
C[C@@H]1CCCCO[C@@H](CN(C)C(=O)C2CCCCC2)[C@@H](C)CN([C@H](C)CO)C(=O)c2cc(NC(=O)Nc3ccc(F)cc3)ccc2O1	/	/	1	2	/
O=C(CN1C(=O)COc2ccccc21)Nc1ccccc1F	-1	1	1	1	-7
COc1ccccc1-n1c(SCC(=O)O)nc2c(sc(=S)n2-c2ccc(C)c(C)c2)c1=O	3	0	17*	-7	-15
CCOC(=O)c1ccc(N2N=C(C)/C(=C/C=C/c3ccco3)C2=O)cc1	-7	2	/	/	8
O=C(NCc1ccccc1)C1=C[C@@H](c2ccc(Br)cc2)C[C@@H](OCc2ccc(CO)cc2)O1	-10	8	7	17	7
O=c1cc(CSc2nnnn2-c2ccc(O)cc2)nc2sccn12	-3	-18	38*	-2	-6
CCN(CC)C(=O)CSC(Nc1ccc(F)cc1)=C(C#N)C#N	-6	3	-4	-48	-7
O=C(NCC[C@@H]1CC[C@H](NS(=O)(=O)c2cccc(F)c2)[C@H](CO)O1)C1CCOCC1	/	/	4	-1	/
Nc1ccccc1Oc1c(F)c(F)c(Oc2ccccc2N)c(F)c1F	-14	67*	-5	-3	8
O=C1NC(Cc2ccc(O)cc2)c2nc3cc(F)ccc3c(=O)n2-c2ncccc21 (stereo not drawn)	8	-3	2	-1	5
Cc1cc(C)c2c(CN3CCOCC3)cc(=O)oc2c1	3	-8	30*	-7	7
COc1ccc(S(=O)(=O)Nc2ccc3c(c2)C(=O)N([C@@H](C)CO)C[C@@H](C)[C@@H](CN(C)S(=O)(=O)c2ccc(F)cc2)OCCCC[C@H](C)O3)cc1	/	/	16*	-12	/
CCCN(CC1CC1)C(=S)Nc1ccc(C(C)=O)cc1	-1	2	-2	0	-9
CC(C)(C)OC(=O)[C@H](Cc1ccccc1)NC(=O)c1nc[nH]c1C(=O)NC1CCNCC1	9	-8	/	-2	3
COc1ccc(S(=O)(=O)Nc2ccc3c(c2)CC(=O)N([C@@H](C)CO)C[C@H](C)[C@@H](CN(C)CC2CCCCC2)O3)cc1	/	/	16*	-18	/
COc1ccc(C(=O)Nc2nnc(CC(=O)N/N=C/c3ccc(O)cc3O)s2)cc1	-14	/	17*	1	-14
COc1ccccc1NC(=O)N(C)C[C@H]1Oc2ncc(C#CC(C)C)cc2C(=O)N([C@@H](C)CO)C[C@@H]1C	/	/	16*	4	/
C[C@H]1CN([C@@H](C)CO)S(=O)(=O)c2ccc(C#CC3CC3)cc2O[C@H]1CN(C)C(=O)c1ccccn1	/	/	30*	-2	/
C[C@@H]1CN([C@@H](C)CO)C(=O)c2c(c3ccccc3n2C)-c2ccccc2CO[C@H]1CN(C)Cc1ccc(O)cc1	/	/	-2	6	/
CN1C(=O)c2cc(NC(=O)c3ccccc3F)ccc2OC[C@H]2O[C@@H](CC(=O)NCc3ccc4c(c3)OCO4)CC[C@H]21	/	/	-1	-1	/
SMILES	PKA-R1A act	CRFR2-BP antag	SIRT5 block	S100A4 inh HTS	PKA-R2B act
Cc1ccc(S(=O)(=O)Nc2ccc3c(c2)C(=O)N([C@@H](C)CO)C[C@H](C)[C@@H](CN(C)S(=O)(=O)c2ccc(C)cc2)OCCCC[C@H](C)O3)cc1	/	/	2	-11	/
CC(=O)Nc1ncc2c(n1)CC(c1ccco1)CC2=O (stereo not drawn)	-1	3	16*	1	-18
CC(C)C#Cc1cnc2c(c1)C(=O)N([C@@H](C)CO)C[C@H](C)[C@@H](CN(C)Cc1cncnc1)O2	/	/	-6	-9	/
CCOc1ccccc1NC(=S)N(CCOC)C1CCN(C(C)=O)CC1	-7	-4	-8	6	3
Cc1ccc2nc(N3C(=O)C(O)=C(C(=O)c4ccc(C)o4)C3c3ccc(O)cc3)sc2c1 (stereo not drawn)	-6	3	22*	-9	1
COc1cccc(CSc2nnc(C(F)(F)F)n2Cc2ccc(F)cc2)c1	-2	64*	-3	-2	-2
Cc1ccc(S(=O)(=O)N(C)C[C@H]2OCCCC[C@@H](C)Oc3ccc(NS(=O)(=O)c4ccc(Cl)cc4)cc3C(=O)N([C@@H](C)CO)C[C@@H]2C)cc1	/	/	21*	-5	/
CCC(=O)N1CC(=O)N2[C@@H](CO)[C@H](c3ccc(C#Cc4cccc(OC)c4)cc3)[C@@H]2C1	/	/	4	3	/
O=C(Nc1ccccc1)c1ccccc1OCc1cccc([N+](=O)[O-])c1	4	53*	-4	4	-7
Cc1ccc(S(=O)(=O)Nc2ccc3c(c2)C(=O)N([C@H](C)CO)C[C@H](C)[C@H](CN(C)C(=O)Cc2ccccc2)OCCCC[C@H](C)O3)cc1	/	/	16*	-1	/
C[C@H]1CN([C@@H](C)CO)C(=O)c2cc(-c3ccccc3)cnc2O[C@@H]1CN(C)C(=O)Nc1ccc2c(c1)OCO2	/	/	9.5*	11	/
O=C(Nc1cccc2ccccc12)N1CCN(c2ccccc2)CC1	-8	-5	/	/	-5
CN(C)c1ccc(C=c2c3cc([N+](=O)[O-])ccc3n3c2cc(-c2ccccc2)[n+]3C)cc1	0	16	-10	98*	1
CCCNC(=O)N[C@H]1C=C[C@@H](CC(=O)N2CCN(C)CC2)O[C@@H]1CO	/	/	6	125*	/
COc1cc(CN2CCN(C(c3ccccc3)c3ccccc3)CC2)cc(OC)c1OC	-22	20	-4	11	-6
CCOC(=O)C1CCN(C(=O)c2n[nH]c(=O)c3ccccc23)CC1	-7	92*	/	/	0

Bioassay records deposited in PubChem by several laboratories.
